Measured values of several laboratories.
Compare with care: the assays were run in different laboratories.
CDK16: Cyclin-dependent kinase 16 (CDK16, Homo sapiens, UniProt Q00536)
CDK16 with cyclin Y: Cyclin-dependent kinase 16, with cyclin Y (CDK16, Homo sapiens, UniProt Q00536)

`CO[C@@H](C)c1c(Nc2ccc([C@@H](N(C)C(=O)C3CCS(=O)(=O)CC3)C(F)(F)F)cc2)cnc2cc(Cl)nn12` has a remaining binding of 72% (CDK16; cell-free assay; competition with immobilised ligand; 1 µM).
`CC(C)(C)c1nc2c(s1)c1nc(N)ncc1c1ccc(NS(=O)(=O)c3c(F)cccc3F)c(F)c12` gave a remaining activity of 87% (CDK16 with cyclin Y; enzyme activity; inhibitor; radiometric; 1 µM).
`COc1cccc2c(NCc3ccccc3)nc(-n3c(N)nc4ccccc43)nc12` gave an inhibition of -2.7% (CDK16; target engagement in cells; inhibitor; chemoproteomics; 20 mM).
The ΔTm of `CCN1CCC2(CC1)NC(=O)c1c(c3ccc(Cl)c(Cl)c3n1C)C2C#N` (racemic) is reported as 0 °C (CDK16; thermal stability; DSF; 10 µM).
For `c1ccc(CNc2nc(N3CCOc4ccccc43)nc3c2CCCC3)cc1`, the inhibition was 2.9% (CDK16; target engagement in cells; inhibitor; chemoproteomics; 20 mM).
With `CCS(=O)(=O)c1cc2cc(C[C@](O)(CC(C)(C)c3ccc(F)cc3C(N)=O)C(F)(F)F)[nH]c2cn1` the remaining binding was 100% (CDK16; cell-free assay; competition with immobilised ligand; 1 µM).
`Cn1c2c(c3ccc(Cl)c(Cl)c31)C(C#N)C(C)(C)NC2=O` (stereo not drawn) has a ΔTm of 0.7 °C (CDK16; thermal stability; DSF; 10 µM).
With `Nc1cnc(N2CCc3cc(S(=O)(=O)Nc4c(F)cc(Cl)cc4F)cc(N4CCCC4=O)c32)nc1` the remaining binding was 98% (CDK16; cell-free assay; competition with immobilised ligand; 1 µM).
`N#CC1c2c([nH]c3c(Cl)c(Cl)ccc23)C(=O)NC12CCCCC2` (racemic) has a ΔTm of 0.9 °C (CDK16; thermal stability; DSF; 10 µM).
`CCCOc1ccc([C@H]2[C@H](C(=O)O)[C@@H](c3ccc4c(c3)OCO4)CN2CC(=O)Nc2c(CC)cccc2CC)cc1` has a remaining binding of 77% (CDK16; cell-free assay; competition with immobilised ligand; 1 µM).
`Cn1c2c(c3ccccc31)C(C#N)C(C)(C)NC2=O` (stereo not drawn) has a ΔTm of 0.2 °C (CDK16; thermal stability; DSF; 10 µM).
`O=C(CSc1nc2nccnc2c(=O)n1CCc1ccccc1)Nc1nccs1` has an inhibition of -7% (CDK16 with cyclin Y; enzyme activity; inhibitor; 10 µM).
